One block for each molecule: values may come before it.
Experiments:
[1] = target: T1, Glutamate NMDA receptor; Grin1/Grin2b (Rattus norvegicus) (UniProt P35439+Q00960); assay: Positive allosteric modulation of recombinant rat GluN1alpha/GluN2B receptor expressed in HEK293 cells assessed as potentiation of glutamate-induced current response at 100 uM at holding potential -60mV by whole cell voltage clamp method relative to control; type: cell-based
In short: (§1)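 HEK293 cells transfected with GluN1-1a, the GluN2 subunit and GFP. Whole-cell voltage clamp at -60 mV, series resistance <10 MΩ, 80-90% compensation, room temperature (21–25 °C). Compound is co-applied with 1 µM glutamate by multibarrel fast perfusion (exchange ~10 ms). DMSO is held at 1% in all test and control solutions. Readout is % potentiation of the glutamate-evoked current.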

[2] = target: T2, Ionotropic glutamate receptor NMDA 1/2D (Rattus norvegicus) (UniProt P35439+Q62645); assay: Positive allosteric modulation of recombinant rat GluN1alpha/GluN2D receptor expressed in HEK293 cells assessed as potentiation of glutamate-induced current response at 100 uM at holding potential -60mV by whole cell voltage clamp method relative to control; type: cell-based; in short: as §1
[3] = target: T3, Glutamate NMDA receptor; Grin1/Grin2a (Rattus norvegicus) (UniProt P35439+Q00959); assay: Positive allosteric modulation of recombinant rat GluN1alpha/GluN2A receptor expressed in HEK293 cells assessed as potentiation of glutamate-induced current response at 100 uM at holding potential -60mV by whole cell voltage clamp method relative to control; type: cell-based; in short: as §1
[4] = target: T4, Glutamate NMDA receptor; Grin1/Grin2c (Rattus norvegicus) (UniProt P35439+Q00961); assay: Positive allosteric modulation of recombinant rat GluN1alpha/GluN2C receptor expressed in HEK293 cells assessed as potentiation of glutamate-induced current response at 100 uM at holding potential -60mV by whole cell voltage clamp method relative to control; type: cell-based; in short: as §1
[5] = target: T1, Glutamate NMDA receptor; Grin1/Grin2b (Rattus norvegicus); assay: Positive allosteric modulation of recombinant rat GluN1alpha/GluN2B receptor expressed in HEK293 cells assessed as potentiation of glutamate-induced current response at 1 to 100 uM at holding potential -60mV by whole cell voltage clamp method relative to control; type: cell-based; in short: as §1
[6] = target: Glutamate NMDA receptor; Grin1/Grin2b (Rattus norvegicus, UniProt P35439+Q00960); assay: Positive allosteric modulation of recombinant rat GluN1alpha/GluN2B receptor expressed in HEK293 cells assessed as potentiation of glutamate-induced current response at holding potential -60mV by whole cell voltage clamp method; type: cell-based
In short: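 HEK293 cells transfected with GluN1-1a, GluN2A, 2B, 2C or 2D and GFP cDNA. Whole-cell voltage clamp at -60 mV, 21–25 °C, series resistance <10 MΩ compensated 80–90%. Compound co-applied with 1 µM glutamate by fast multibarrel perfusion. DMSO 1% in all solutions. At least four cells per point.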

[7] = target: T1, Glutamate NMDA receptor; Grin1/Grin2b (Rattus norvegicus); assay: Positive allosteric modulation of recombinant rat GluN1alpha/GluN2B receptor expressed in HEK293 cells assessed as potentiation of glutamate-induced current response at 30 uM at holding potential -60mV by whole cell voltage clamp method relative to control; type: cell-based
In short: (§2)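 HEK293 cells transfected with GluN1-1a, GluN2A, 2B, 2C or 2D and GFP cDNA. Whole-cell voltage clamp at -60 mV, 21–25 °C, series resistance <10 MΩ compensated 80–90%. Compound co-applied with 1 µM glutamate by fast multibarrel perfusion. DMSO 1% in all solutions. […] At least four cells per point.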

[8] = target: Glutamate NMDA receptor (Rattus norvegicus) (UniProt P35439+Q00959+Q00960+Q00961+Q62645+Q8VHN2+Q9R1M7); assay: Positive allosteric modulation of NMDAR in rat hippocampal neuron assessed as potentiation of NMDA-induced current response at 30 uM by whole cell voltage clamp method relative to control
In short: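 Native NMDARs in cultured hippocampal neurons, whole-cell voltage clamp at -60 mV, 21–25 °C. Bath also held 10 µM CNQX, 10 µM bicuculline, 0.5 µM TTX. Compound co-applied with 1 µM glutamate by fast perfusion (~10 ms exchange). DMSO 1% throughout. Potentiation relative to control glutamate response.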

[9] = target: T1, Glutamate NMDA receptor; Grin1/Grin2b (Rattus norvegicus); assay: Positive allosteric modulation of recombinant rat GluN1alpha/GluN2B receptor expressed in HEK293 cells assessed as potentiation of glutamate-induced current response at 30 uM at holding potential -60mV cotreated with 1 uM glutamate by whole cell voltage clamp method relative to control; type: cell-based
In short: (§3)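 HEK293 cells expressing GluN1-1a/GluN2B, whole-cell voltage clamp at -60 mV, 21–25 °C. Compound at 30 µM was given in one of three ways: co-applied with 1 µM glutamate, co-applied with 1 mM glutamate, or pre-applied before 1 mM glutamate. Delivery by fast perfusion, DMSO 1% throughout. Potentiation relative to the control glutamate response.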

[10] = target: T4, Glutamate NMDA receptor; Grin1/Grin2c (Rattus norvegicus); assay: Positive allosteric modulation of recombinant rat GluN1alpha/GluN2C receptor expressed in HEK293 cells assessed as potentiation of glutamate-induced current response at 30 uM at holding potential -60mV by whole cell voltage clamp method relative to control; type: cell-based; in short: as §2
[11] = target: T1, Glutamate NMDA receptor; Grin1/Grin2b (Rattus norvegicus); assay: Positive allosteric modulation of recombinant rat GluN1alpha/GluN2B receptor expressed in HEK293 cells assessed as potentiation of glutamate-induced current response at 1 to 30 uM at holding potential -60mV by whole cell voltage clamp method relative to control; type: cell-based; in short: as §2
Rattus norvegicus [12] = species: Rattus norvegicus; assay: Positive allosteric modulation of GABAR in rat hippocampal neuron assessed as potentiation of GABA-induced current response at 30 uM in presence of cyclothiazide by whole cell voltage clamp method relative to control
Rattus norvegicus [13] = species: Rattus norvegicus; assay: Positive allosteric modulation of AMPAR in rat hippocampal neuron assessed as potentiation of AMPA-induced current response at 30 uM in presence of cyclothiazide by whole cell voltage clamp method relative to control
In short: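 Cultured hippocampal neurons, whole-cell voltage clamp at -60 mV, room temperature (21–25 °C). AMPAR current evoked by 5 µM AMPA; bath also held 10 µM cyclothiazide, 50 µM D-AP5, 10 µM bicuculline, 0.5 µM TTX. Compound co-applied by fast multibarrel perfusion. DMSO 1% in all test and control solutions. Effect expressed relative to control response.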

[14] = target: T1, Glutamate NMDA receptor; Grin1/Grin2b (Rattus norvegicus); assay: Positive allosteric modulation of recombinant rat GluN1alpha/GluN2B receptor expressed in HEK293 cells assessed as potentiation of glutamate-induced current response at 30 uM at holding potential -60mV cotreated with 1 mM glutamate by whole cell voltage clamp method relative to control; type: cell-based; in short: as §3
[15] = target: T2, Ionotropic glutamate receptor NMDA 1/2D (Rattus norvegicus); assay: Positive allosteric modulation of recombinant rat GluN1alpha/GluN2D receptor expressed in HEK293 cells assessed as potentiation of glutamate-induced current response at 30 uM at holding potential -60mV by whole cell voltage clamp method relative to control; type: cell-based; in short: as §2
[16] = target: T1, Glutamate NMDA receptor; Grin1/Grin2b (Rattus norvegicus); assay: Positive allosteric modulation of recombinant rat GluN1alpha/GluN2B receptor expressed in HEK293 cells assessed as potentiation of glutamate-induced current response at 30 uM at holding potential -60mV pretreated with cells followed by 1 mM glutamate addition by whole cell voltage clamp method relative to control; type: cell-based; in short: as §3
[17] = target: T3, Glutamate NMDA receptor; Grin1/Grin2a (Rattus norvegicus); assay: Positive allosteric modulation of recombinant rat GluN1alpha/GluN2A receptor expressed in HEK293 cells assessed as potentiation of glutamate-induced current response at 1 to 30 uM at holding potential -60mV by whole cell voltage clamp method relative to control; type: cell-based; in short: as §2
[18] = target: T4, Glutamate NMDA receptor; Grin1/Grin2c (Rattus norvegicus); assay: Positive allosteric modulation of recombinant rat GluN1alpha/GluN2C receptor expressed in HEK293 cells assessed as potentiation of glutamate-induced current response at 1 to 30 uM at holding potential -60mV by whole cell voltage clamp method relative to control; type: cell-based; in short: as §2
[19] = target: T2, Ionotropic glutamate receptor NMDA 1/2D (Rattus norvegicus); assay: Positive allosteric modulation of recombinant rat GluN1alpha/GluN2D receptor expressed in HEK293 cells assessed as potentiation of glutamate-induced current response at 1 to 30 uM at holding potential -60mV by whole cell voltage clamp method relative to control; type: cell-based; in short: as §2
[20] = target: Glutamate NMDA receptor; Grin1/Grin2a (Rattus norvegicus, UniProt P35439+Q00959); assay: Positive allosteric modulation of recombinant rat GluN1alpha/GluN2A receptor expressed in HEK293 cells assessed as potentiation of glutamate-induced current response at holding potential -60mV by whole cell voltage clamp method; type: cell-based; in short: as §2
[21] = target: Glutamate NMDA receptor; Grin1/Grin2c (Rattus norvegicus, UniProt P35439+Q00961); assay: Positive allosteric modulation of recombinant rat GluN1alpha/GluN2C receptor expressed in HEK293 cells assessed as potentiation of glutamate-induced current response at holding potential -60mV by whole cell voltage clamp method; type: cell-based; in short: as §2
[22] = target: T3, Glutamate NMDA receptor; Grin1/Grin2a (Rattus norvegicus); assay: Positive allosteric modulation of recombinant rat GluN1alpha/GluN2A receptor expressed in HEK293 cells assessed as potentiation of glutamate-induced current response at 30 uM at holding potential -60mV by whole cell voltage clamp method relative to control; type: cell-based; in short: as §2
[23] = target: Ionotropic glutamate receptor NMDA 1/2D (Rattus norvegicus, UniProt P35439+Q62645); assay: Positive allosteric modulation of recombinant rat GluN1alpha/GluN2D receptor expressed in HEK293 cells assessed as potentiation of glutamate-induced current response at holding potential -60mV by whole cell voltage clamp method; type: cell-based; in short: as §2

Activity [1]: 78%
Activity [2]: -48%
Activity [3]: 107%
Activity [4]: -47%
Emax [5]: 116%
SMILES: CC(=O)[C@H]1CC[C@H]2[C@@H]3CC=C4C[C@@H](OS(=O)(=O)O)CC[C@]4(C)[C@H]3CC[C@]12C.c1ccncc1

SMILES: CC(=O)[C@H]1CC[C@H]2[C@@H]3CC=C4C[C@@H](OC(=O)CCCCC(=O)O)CC[C@]4(C)[C@H]3CC[C@]12C
Activity [1]: 614%
EC50 [6]: 8.5 to 9.1 µM
Activity [7]: 137%
Activity [8]: 138%
Activity [9]: 136%
Activity [10]: 118%
Emax [11]: 157%
Activity (Rattus norvegicus [12]): -90%
Activity (Rattus norvegicus [13]): -7%
Activity [14]: 75%
Activity [15]: 88%
Activity [16]: 134%
Emax [5]: 151%
Emax [17]: 203%
Emax [18]: 145%
Emax [19]: 115%
EC50 [20]: 8.9 µM
EC50 [21]: 10.4 µM
Activity [22]: 192%
EC50 [23]: 13 µM

Reference: ChEMBL document CHEMBL4219253, “Positive Modulators of the N-Methyl-d-aspartate Receptor: Structure-Activity Relationship Study of Steroidal 3-Hemiesters” (J Med Chem, 2018)
